The results in this text go back to ChEMBL document CHEMBL3779767, “Identification of potent and selective MTH1 inhibitors” (Bioorg Med Chem Lett, 2016).

A word on the half-life: it is how long it takes for the measured level to halve. The low end stands for fast loss, the high end for slow loss. As a reminder, the efflux ratio is a quotient of directional permeabilities that is used to spot active efflux.

Data set [1] concerns HMEC. Kind of data set: Cytotoxicity against human HMEC cells assessed as change in phenotypic response. Type of data set: cell-based.
The subject of data set [2] is MRC5. Kind of data set: Cytotoxicity against human MRC5 cells assessed as change in phenotypic response. Type of data set: cell-based.
For data set [3], the system named is HeLa. Kind of data set: Antiproliferative activity against human HeLa cells assessed as change in phenotypic response. The format is functional, cell-based.
A short description of data set [4]: Cytotoxicity against human 293T cells assessed as change in phenotypic response. The format is cell-based. The conditions noted are these: hek-293t.
Data set [5] relates to A549. The experiment in a line: Antiproliferative activity against human A549 cells assessed as change in phenotypic response. Type of data set: functional, cell-based.
Data set [6] deals with SW480. The experiment in a line: Antiproliferative activity against human SW480 cells assessed as change in phenotypic response. The format is functional, cell-based.
Data set [7] relates to MDA-MB-231. Kind of data set: Antiproliferative activity against human MDA-MB-231 cells assessed as change in phenotypic response. The format is functional, cell-based.
Data set [8] concerns BJ. The experiment in a line: Cytotoxicity against human BJ cells assessed as change in phenotypic response. The format is cell-based.
Data set [9] has as its system SAOS-2. The experiment in a line: Antiproliferative activity against human Saos2 cells assessed as change in phenotypic response. The format is functional, cell-based.
The subject of data set [10] is U2OS. The experiment in a line: Antiproliferative activity against human U2OS cells assessed as change in phenotypic response. The format is functional, cell-based.
The subject of data set [11] is HCT-116. The experiment in a line: Antiproliferative activity against human HCT116 cells assessed as change in phenotypic response. The format is functional, cell-based.
The test system of data set [12] is NCI-H460. The experiment in a line: Antiproliferative activity against human NCI-H460 cells assessed as change in phenotypic response. The format is functional, cell-based.
A short description of data set [13]: Cytotoxicity against human WI38 cells assessed as change in phenotypic response. The conditions noted are these: wi-38. The format is cell-based.
Data set [14] is described as follows: Cytotoxicity against human WI38 cells assessed as change in phenotypic response measured after prolonged treatment. Type of data set: cell-based. The conditions noted are these: wi-38.
Data set [15] concerns UOK 262. The experiment in a line: Antiproliferative activity against human UOK 262 cells assessed as change in phenotypic response up to 50 uM. The format is functional, cell-based.
Data set [16] relates to A549. Kind of data set: Antiproliferative activity against human A549 cells assessed as change in phenotypic response measured after prolonged treatment. Type of data set: functional, cell-based.
The subject of data set [17] is UOK 262. The experiment in a line: Antiproliferative activity against human UOK 262 cells assessed as change in phenotypic response measured after prolonged treatment. The format is functional, cell-based.
For data set [18], the system named is SW480. The experiment in a line: Antiproliferative activity against human SW480 cells assessed as change in phenotypic response up to 50 uM. The format is functional, cell-based.
Data set [19] has as its system MDA-MB-231. Kind of data set: Antiproliferative activity against human MDA-MB-231 cells assessed as change in phenotypic response measured after prolonged treatment. The format is functional, cell-based.
Data set [20] is described as follows: Half life in human plasma. The format is ADME, cell-free. Put shortly:
(§1)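 Plasma stability was measured in human and rat plasma, with half-life reported in hours.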

The subject of data set [21] is U2OS. The experiment in a line: Antiproliferative activity against human U2OS cells assessed as change in phenotypic response up to 50 uM. The format is functional, cell-based.
Data set [22] can be described thus: Efflux ratio of permeability in MDCK cells. The format is ADME, cell-based, Canis lupus familiaris. Particulars: dog. Put shortly: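 Permeability measured across a confluent MDCK cell monolayer, with the efflux ratio reported alongside the permeability value.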
Data set [23] in a line: Permeability across MDCK cells. Type of data set: ADME, cell-based, Canis lupus familiaris. The conditions noted are these: dog, read-out: permeability. In short, it runs like this:
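Measured across a confluent MDCK cell monolayer; apparent permeability is reported together with the efflux ratio.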

For data set [24], the system named is MRC5. Kind of data set: Cytotoxicity against human MRC5 cells assessed as change in phenotypic response up to 50 uM. Type of data set: cell-based.
Data set [25] can be described thus: Cytotoxicity against human 293T cells assessed as change in phenotypic response measured after prolonged treatment. Type of data set: cell-based. The conditions noted are these: hek-293t.
In data set [26] the test system is BJ. The experiment in a line: Cytotoxicity against human BJ cells assessed as change in phenotypic response up to 50 uM. Type of data set: cell-based.
Data set [27] relates to HMEC. Kind of data set: Cytotoxicity against human HMEC cells assessed as change in phenotypic response up to 50 uM. The format is cell-based.
Data set [28] concerns BJ. Kind of data set: Cytotoxicity against human BJ cells assessed as change in phenotypic response measured after prolonged treatment. Type of data set: cell-based.
Data set [29] deals with HCT-116. Kind of data set: Antiproliferative activity against human HCT116 cells assessed as change in phenotypic response up to 50 uM. Type of data set: functional, cell-based.
The nature of data set [30]: Cytotoxicity against human WI38 cells assessed as change in phenotypic response up to 50 uM. Type of data set: cell-based. Particulars: wi-38.
For data set [31], the system named is HeLa. Kind of data set: Antiproliferative activity against human HeLa cells assessed as change in phenotypic response up to 50 uM. The format is functional, cell-based.
The test system of data set [32] is U2OS. Kind of data set: Antiproliferative activity against human U2OS cells assessed as change in phenotypic response measured after prolonged treatment. Type of data set: functional, cell-based.
Data set [33] concerns HCT-116. Kind of data set: Antiproliferative activity against human HCT116 cells assessed as change in phenotypic response measured after prolonged treatment. Type of data set: functional, cell-based.
The nature of data set [34]: Half life in human liver microsomes. The format is ADME. Put shortly:
(§2)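 Incubated with human or mouse liver microsomes; the read-out was intrinsic clearance alongside half-life, given in hours.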

Data set [35] deals with MRC5. Kind of data set: Cytotoxicity against human MRC5 cells assessed as change in phenotypic response measured after prolonged treatment. The format is cell-based.
In data set [36] the test system is A549. Kind of data set: Antiproliferative activity against human A549 cells assessed as change in phenotypic response up to 50 uM. The format is functional, cell-based.
Data set [37] deals with NCI-H358. The experiment in a line: Antiproliferative activity against human NCI-H358 cells assessed as change in phenotypic response up to 50 uM. Type of data set: functional, cell-based.
Data set [38] in a line: Plasma protein binding in human. Type of data set: ADME, cell-free. The conditions noted are these: read-out: PPB (converted).
The test system of data set [39] is SAOS-2. The experiment in a line: Antiproliferative activity against human Saos2 cells assessed as change in phenotypic response measured after prolonged treatment. The format is functional, cell-based.
Data set [40] is described as follows: Half life in rat plasma. The format is ADME, cell-free. In short, it runs like this:
as §1

Data set [41] is described as follows: Half life in mouse liver microsomes. Type of data set: ADME. Put shortly:
as §2

Data set [42] can be described thus: Intrinsic clearance in mouse liver microsomes. The format is ADME.
The test system of data set [43] is HeLa. The experiment in a line: Antiproliferative activity against human HeLa cells assessed as change in phenotypic response measured after prolonged treatment. The format is functional, cell-based.
For data set [44], the system named is HMEC. Kind of data set: Cytotoxicity against human HMEC cells assessed as change in phenotypic response measured after prolonged treatment. Type of data set: cell-based.
For data set [45], the system named is SW480. Kind of data set: Antiproliferative activity against human SW480 cells assessed as change in phenotypic response measured after prolonged treatment. Type of data set: functional, cell-based.
In data set [46] the test system is NCI-H358. The experiment in a line: Antiproliferative activity against human NCI-H358 cells assessed as change in phenotypic response measured after prolonged treatment. The format is functional, cell-based.
In data set [47] the test system is NCI-H460. The experiment in a line: Antiproliferative activity against human NCI-H460 cells assessed as change in phenotypic response up to 50 uM. Type of data set: functional, cell-based.
Data set [48] can be described thus: Cytotoxicity against human 293T cells assessed as change in phenotypic response up to 50 uM. The conditions noted are these: hek-293t. The format is cell-based.
In data set [49] the test system is SAOS-2. Kind of data set: Antiproliferative activity against human Saos2 cells assessed as change in phenotypic response up to 50 uM. The format is functional, cell-based.
The test system of data set [50] is Liver microsome. Kind of data set: Intrinsic clearance in human liver microsomes. Type of data set: ADME. Background: Liver microsomes are a subcellular fraction often used to study metabolism.
Data set [51] deals with NCI-H460. The experiment in a line: Antiproliferative activity against human NCI-H460 cells assessed as change in phenotypic response measured after prolonged treatment. The format is functional, cell-based.
Data set [52] relates to MDA-MB-231. The experiment in a line: Antiproliferative activity against human MDA-MB-231 cells assessed as change in phenotypic response up to 50 uM. Type of data set: functional, cell-based.
Data set [53] concerns Liver microsome. The experiment in a line: Intrinsic clearance in human liver microsomes at 1 uM up to 40 mins by LC-MS/MS analysis. The format is ADME.
Data set [54] can be described thus: Plasma protein binding in human plasma at 10 uM after 4 hrs by LC-MS/MS analysis. The format is ADME, cell-free. The conditions noted are these: read-out: PPB (converted).

Calls of active or inactive are those of the source. No cut-off for these calls is given here.

As for `Nc1nc(NC2CC2)cc(-c2cccc(Cl)c2Cl)n1`, the Activity result (with HMEC [1]; with MRC5 [2]; in data set [4]; with BJ [8]; in data set [13]) was “Toxic” each time. The outcome with HeLa [3], in the data set on A549 [5], with SW480 [6], with MDA-MB-231 [7], with SAOS-2 [9] and in the data set with U2OS [10] was Active. The result in the data set on HCT-116 [11] and with NCI-H460 [12] was Active.

As to `Cc1cnc(N)nc1OCC(C)(C)C`, the Activity result (in [14]; in the data set with MRC5 [24]; in [25]; with BJ [26]; with HMEC [27]; in the data set on BJ [28]) was “Non-toxic” throughout. Moreover, the Activity result (in [30]; with MRC5 [35]; with HMEC [44]; in data set [48]) was “Non-toxic” each time. The result with UOK 262 [15], in the data set with A549 [16], in the data set with UOK 262 [17], in the data set on SW480 [18], in the data set on MDA-MB-231 [19] and in the data set with U2OS [21] was inactive. The result in the data set with HCT-116 [29], with HeLa [31], in the data set with U2OS [32], in the data set on HCT-116 [33], in the data set with A549 [36] and in the data set with NCI-H358 [37] was inactive. The result in the data set with SAOS-2 [39], with HeLa [43], with SW480 [45], with NCI-H358 [46], in the data set with NCI-H460 [47] and with SAOS-2 [49] was inactive. The result in the data set with NCI-H460 [51] and in the data set on MDA-MB-231 [52] was inactive. Moreover, the half-life in [20] is 19 h; in data set [34], 0.5 h; in data set [40], 20 h; in data set [41], 0.3 h. For the same compound, the efflux ratio in [22] was found to be 0.8. The Papp in [23] worked out at 37 ×10⁻⁶ cm/s. Moreover, the fraction unbound in data set [38] was 0.06. The CLH was found to be 280 µL/min/mg in data set [42] and 82 µL/min/mg in the data set on Liver microsome [50].

For `CNc1cc(-c2cccc(Cl)c2Cl)nc(N)n1`, the Activity entry (in the data set with HMEC [1]; in the data set on MRC5 [2]; in data set [4]; in the data set with BJ [8]; in data set [13]) was “Toxic” in each case. Moreover, the efflux ratio in data set [22] turned out to be 0.8. Moreover, in data set [23], the Papp is 30 ×10⁻⁶ cm/s. Further, the result in the data set with HeLa [3], with A549 [5], with SW480 [6], in the data set on MDA-MB-231 [7], with SAOS-2 [9] and in the data set on U2OS [10] was Active. Further, the result with HCT-116 [11] and in the data set on NCI-H460 [12] was Active. In addition, in the data set with Liver microsome [53], the CLH came out at 54 µL/min/mg. Besides, in data set [54], the fraction unbound at 4 h, 10 µM was 0.08.
